From ChEMBL document CHEMBL5042469, “Unique Molecular Interaction with the Histone Deacetylase 6 Catalytic Tunnel: Crystallographic and Biological Characterization of a Model Chemotype” (J Med Chem, 2021)

Key:
[1] = Stability in human whole blood assessed as compound remaining measured after 15 mins; format: ADME, tissue-based; details: read-out: Stability
Histone deacetylase 2 = Histone deacetylase 2 (Homo sapiens, UniProt Q92769); assay: Inhibition of full length human HDAC2 using FAM-labeled acetylated peptide as substrate by electrophoretic mobility shift assay
Summary of the method: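 Full-length human HDAC isoform enzymatic assay by electrophoretic mobility shift, using a FAM-labelled acetylated peptide substrate. […] Values are the mean of duplicate experiments with 95% confidence intervals.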

Histone deacetylase 2, sequence (Q92769 whole entry, canonical isoform): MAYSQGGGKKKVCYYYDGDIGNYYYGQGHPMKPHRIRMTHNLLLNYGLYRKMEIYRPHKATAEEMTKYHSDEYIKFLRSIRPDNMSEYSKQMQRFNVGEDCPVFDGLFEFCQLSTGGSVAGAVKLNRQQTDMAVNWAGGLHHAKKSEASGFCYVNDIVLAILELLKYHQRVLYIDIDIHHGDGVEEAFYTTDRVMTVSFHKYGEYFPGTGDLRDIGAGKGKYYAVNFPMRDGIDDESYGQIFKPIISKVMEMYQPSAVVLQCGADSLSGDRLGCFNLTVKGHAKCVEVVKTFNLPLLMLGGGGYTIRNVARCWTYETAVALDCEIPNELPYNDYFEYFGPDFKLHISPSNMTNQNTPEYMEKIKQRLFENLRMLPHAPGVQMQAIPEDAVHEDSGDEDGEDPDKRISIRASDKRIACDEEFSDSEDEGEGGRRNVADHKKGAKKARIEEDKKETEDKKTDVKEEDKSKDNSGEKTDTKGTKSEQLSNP

O=C(NO)c1ccc(CN(Cc2cccnc2)S(=O)(=O)c2cc(F)c(F)c(F)c2F)cc1
remaining at 0.25 h [1]: 88% | IC50 (Histone deacetylase 2): 4.97 µM
